In ChEMBL document CHEMBL3217620, “Relative impact of 3- and 5-hydroxyl groups of cytosporone B on cancer cell viability” (Medchemcomm, 2013):
The source made the active and inactive calls. No cut-off for these calls is given here.

Columns and labels:
[1] = Cytotoxicity against human H460 cells assessed as cell viability at 10 uM after 72 hrs by MTT assay; format: functional; conditions: NCI-H460, 72 h, read-out: Activity
How it was run: (§1)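 NCI-H460 NSCLC cells, […] exponentially growing cells/well, seeded and left overnight. Compound added at 0.1, 1.0 and 10 μM (vehicle DMSO, 0.1% final) in RPMI-1640 with 10% FBS for 72 h. MTT then added at 0.5 mg/mL for 4 h, formazan dissolved in DMSO, absorbance read at 490 nm.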

NCI-H460 [2] = assay: Induction of apoptosis in human H460 cells assessed as PARP cleavage at 10 uM after 8 hrs by SDS-PAGE; format: functional, cell-based
How it was run: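 H460 cells in serum-free RPMI-1640, attached 12 h, then given 10 μM compound for 8 h. Lysed in Tris-HCl pH 7.9 buffer with NaCl, EDTA, Triton X-100 and protease inhibitors. Run on 12% SDS-PAGE, blotted to nitrocellulose, probed overnight at 4 °C with rabbit polyclonal anti-PARP, then HRP anti-rabbit IgG. ECL detection; β-actin reprobe as loading control.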

[3] = molecular target: Nuclear receptor subfamily 4immunitygroup A member 1 (Homo sapiens) (UniProt P22736); assay: Induction of translocation of NR4A1 from nucleus to cytoplasm in human H460 cells at 10 uM after 8 hrs by DAPI staining-based confocal microscopy relative to control; format: cell-based
How it was run: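 Serum-starved H460 cells grown overnight on coverslips, treated 8 h with 10 µM compound or vehicle. Fixed (3.7% paraformaldehyde), permeabilized (0.3% Triton X-100, 10 min), blocked in 3% BSA. Stained with rabbit monoclonal anti-NR4A1 and Alexa Fluor 594 anti-rabbit IgG, nuclei with DAPI. Overlaid confocal images used to judge NR4A1 localization.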

[4] = Cytotoxicity against human H460 cells after 72 hrs by MTT assay; format: functional, cell-based; conditions: NCI-H460, 72 h; how it was run: as §1
LNCaP [5] = assay: Cytotoxicity against human LNCAP cells after 72 hrs by MTT assay; format: functional, cell-based
How it was run: (§2)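 LNCaP cells at 5×10^3/well in RPMI-1640 with 10% FBS, attached 24 h. Treated 72 h with compound at 1–20 µM or DMSO alone (0.2% final). Viability by MTT per kit protocol. Points are means of six replicates ± SD; IC₅₀ interpolated from dose–response curves.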

BGC-823 [6] = assay: Induction of apoptosis in human BGC823 cells assessed as mitochondrial cytochrome c release at 15.5 uM after 48 hrs; format: functional
LNCaP [7] = assay: Cytotoxicity against human LNCAP cells at 20 uM after 72 hrs by MTT assay; format: functional; how it was run: as §2
[8] = Cytotoxicity against human H460 cells at 20 uM after 72 hrs by MTT assay; format: functional; conditions: NCI-H460, 72 h
[9] = molecular target: Nuclear receptor subfamily 4immunitygroup A member 1 (Homo sapiens) (UniProt P22736); assay: Binding affinity to human recombinant N-terminal His6-tagged NR4A1 LBD expressed in Escherichia coli BL21 at 100 uM by NMR spectroscopy
NCI-H460 [10] = assay: Induction of apoptosis in human H460 cells assessed as DNA fragmentation at 10 uM after 8 hrs by DAPI staining-based confocal microscopy relative to control; format: functional
How it was run: (§3)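 H460 cells in serum-free RPMI-1640 on coverslips, attached 12 h, given 10 μM compound for 8 h. Fixed in 3.7% paraformaldehyde, permeabilized in 0.3% Triton X-100/PBS, blocked in 3% BSA, DAPI-stained and viewed by fluorescence microscopy. Cells with nuclear fragmentation and/or chromatin condensation scored in 300-cell fields; mean of triplicates ± SD.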

NCI-H460 [11] = assay: Induction of apoptosis in human H460 cells assessed as chromatin condensation at 10 uM after 8 hrs by relative to control; format: functional; how it was run: as §3
BGC-823 [12] = assay: Induction of apoptosis in human BGC823 cells assessed as procaspase9 cleavage at 15.5 uM after 48 hrs; format: functional
BGC-823 [13] = assay: Induction of apoptosis in human BGC823 cells assessed as nuclear DNA condensation at 15.5 uM after 48 hrs; format: functional
[14] = molecular target: Nuclear receptor subfamily 4immunitygroup A member 1 (Homo sapiens) (UniProt P22736); assay: Binding affinity to NR4A1 (unknown origin) at 0.1 uM by luciferase reporter gene assay relative to control
[15] = molecular target: Nuclear receptor subfamily 4immunitygroup A member 1 (Homo sapiens) (UniProt P22736); assay: Binding affinity to human recombinant N-terminal His6-tagged NR4A1 LBD expressed in Escherichia coli BL21 at 50 uM by NMR spectroscopy
LNCaP [16] = assay: Cytotoxicity against human LNCAP cells after 72 hrs; format: functional, cell-based
[17] = Cytotoxicity against human H460 cells after 48 hrs by MTT assay; format: functional, cell-based; conditions: NCI-H460, 48 h
[18] = molecular target: Nuclear receptor subfamily 4immunitygroup A member 1 (Homo sapiens) (UniProt P22736); assay: Binding affinity to human recombinant N-terminal His6-tagged NR4A1 LBD expressed in Escherichia coli BL21 by isothermal titration calorimetry

Chain of Nuclear receptor subfamily 4immunitygroup A member 1 (Homo sapiens) (P22736 whole entry, the tested form may be a part): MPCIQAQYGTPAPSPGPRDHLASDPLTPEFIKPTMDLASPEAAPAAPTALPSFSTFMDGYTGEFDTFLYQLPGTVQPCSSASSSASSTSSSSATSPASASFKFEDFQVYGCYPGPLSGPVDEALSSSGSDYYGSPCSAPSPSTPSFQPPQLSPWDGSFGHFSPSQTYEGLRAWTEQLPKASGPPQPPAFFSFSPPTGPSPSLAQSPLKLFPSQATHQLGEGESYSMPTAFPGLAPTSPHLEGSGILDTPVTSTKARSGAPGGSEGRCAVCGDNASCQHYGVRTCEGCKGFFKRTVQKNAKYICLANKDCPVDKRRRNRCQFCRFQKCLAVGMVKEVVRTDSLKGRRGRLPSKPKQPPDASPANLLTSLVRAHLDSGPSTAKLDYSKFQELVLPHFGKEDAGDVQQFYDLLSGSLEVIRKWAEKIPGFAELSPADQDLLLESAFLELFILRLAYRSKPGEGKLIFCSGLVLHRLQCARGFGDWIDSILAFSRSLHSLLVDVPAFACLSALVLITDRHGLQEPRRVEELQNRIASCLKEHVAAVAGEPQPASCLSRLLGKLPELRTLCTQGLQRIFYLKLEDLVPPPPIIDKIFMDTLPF

Row | Activity [3] | Activity [9] | Ratio [14] | Activity [15] | Activity [18] | Compound | viability at 10 µM [1] [%] | Activity (NCI-H460 [2]) | IC50 [4] [µM] | IC50 (LNCaP [5]) [µM] | Activity (BGC-823 [6]) [%] | inhibition at 20 µM (LNCaP [7]) [%] | inhibition at 20 µM [8] [%] | fold change (FC) (NCI-H460 [10]) | fold change (FC) (NCI-H460 [11]) | Activity (BGC-823 [12]) [%] | Activity (BGC-823 [13]) [%] | IC50 (LNCaP [16]) [µM] | IC50 [17] [µM]
1 | Active | Active | 12.5 |  |  | CCCCCCCC(=O)c1c(O)cc(O)cc1CC(=O)OCC [CYTOSPORONE B] | 50 | Active | 15.3 | 13.4 | 63 | 76 | 88 | 4.4 | 4.4 | 63 | 63 |  | 
2 | Active |  |  | Active |  | CCCCCCCC(=O)c1c(O)cc(OC)cc1CC(=O)OCC | 22 | Active | 15.9 | 11.4 |  | 80 | 75 | 5.1 | 5.1 |  |  |  | 
3 | Active |  |  |  |  | FC(F)(F)c1ccc(C(c2c[nH]c3ccccc23)c2c[nH]c3ccccc23)cc1 | 90 | Active | 4.6 | 9.7 |  | 97 |  | 3.7 | 3.7 |  |  | 5 | 7.7
4 | inactive |  |  | inactive | inactive | CCCCCCCC(=O)c1c(CC(=O)OCC)cc(OC)cc1OC | 24 | Active | > 20 |  |  | 14 | 11 |  |  |  |  |  | 
